Source: PubChem (Johns Hopkins Ion Channel Center)
Rows were chosen to be rich in hits. Some 2.3% of all compounds tested hit in one or more screens of this group.
TRPC4 inh: TRPC4 (mouse) channel inhibition. Q9QUQ5. HEK293 TRPC4beta/mu-opioid, DAMGO-evoked Fluo4 calcium flux; active compounds read low. B-score at 10 µM. 300,000 tested, 0.39% active. AID 2247;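 active = B-score over 3 SD under the library average, no early fluorescence shift, positive overall ratio signal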
Target sequence (Q9QUQ5 whole entry, looked up): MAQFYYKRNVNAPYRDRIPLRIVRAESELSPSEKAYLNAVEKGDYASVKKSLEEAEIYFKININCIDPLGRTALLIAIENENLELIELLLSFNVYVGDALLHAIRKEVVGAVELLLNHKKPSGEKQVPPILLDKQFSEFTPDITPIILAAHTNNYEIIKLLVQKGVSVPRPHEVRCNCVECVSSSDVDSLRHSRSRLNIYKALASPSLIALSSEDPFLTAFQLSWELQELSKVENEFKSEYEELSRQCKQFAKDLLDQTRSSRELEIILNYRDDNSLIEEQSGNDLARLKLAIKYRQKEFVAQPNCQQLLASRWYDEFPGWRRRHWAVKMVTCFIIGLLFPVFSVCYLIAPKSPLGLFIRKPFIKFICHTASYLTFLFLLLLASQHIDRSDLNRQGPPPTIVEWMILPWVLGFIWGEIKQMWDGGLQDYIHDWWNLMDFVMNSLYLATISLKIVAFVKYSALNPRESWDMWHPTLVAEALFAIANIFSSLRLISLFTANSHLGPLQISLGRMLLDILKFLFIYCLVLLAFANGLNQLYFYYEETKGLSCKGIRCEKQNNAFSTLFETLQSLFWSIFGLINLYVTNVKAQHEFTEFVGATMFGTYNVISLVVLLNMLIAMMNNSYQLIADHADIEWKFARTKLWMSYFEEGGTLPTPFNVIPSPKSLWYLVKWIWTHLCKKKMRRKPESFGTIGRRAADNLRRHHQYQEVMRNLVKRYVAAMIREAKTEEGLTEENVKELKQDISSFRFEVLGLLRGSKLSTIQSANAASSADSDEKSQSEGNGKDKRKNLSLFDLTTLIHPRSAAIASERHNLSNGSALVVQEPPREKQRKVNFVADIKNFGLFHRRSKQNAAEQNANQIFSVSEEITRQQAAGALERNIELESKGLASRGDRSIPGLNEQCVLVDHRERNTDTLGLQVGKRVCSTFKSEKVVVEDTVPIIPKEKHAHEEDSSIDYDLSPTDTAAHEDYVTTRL
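Assay system: TRPC4beta/mu-opioid receptor HEK293 cell line; compound dosing: single concentration per test compound; detection: Fluo4 Ca2+ flux fluorescence; evaluation: per-well B score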
TRPC4 act: opens the mouse TRPC4 cation channel. HEK293 TRPC4beta/mu-opioid, Fluo4 calcium fluorescence; active compounds read high. B-score at 10 µM. 310,000 tested, 0.49% active;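 active = B-score above 5 SD of library B-scores, and initial fluorescence ratio not above library mean plus 5 SD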;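 note: positive B-score marks a calcium rise read as TRPC4 activation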
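Assay system: HEK293 stable line with TRPC4beta plus mu-opioid receptor; schedule: 45 min room-temperature Fluo4 loading, 110 s read; technique: kinetic Fluo4 calcium fluorescence; evaluation: integrated baseline-normalised fluorescence ratio, converted to per-well B score; controls: buffer (low) and maximal DAMGO (high)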
TRPC6 inh: mouse TRPC6 channel inhibition; HEK293-TRPC6, membrane potential dye, ACh-evoked depolarization; active compounds read low; B-score at 10 µM; Q61143; 310,000 tested, 1.1% active;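 active = B-score under library mean minus 3 SD, initial fluorescence not abnormally high, positive integrated signal ratio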;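 note: B-score derived from integrated fluorescence ratio over the kinetic read; more negative B-score means stronger inhibition of depolarization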
TRPC4 potent: allosteric potentiators of mouse TRPC4 channel; HEK293 TRPC4beta/mu-opioid, DAMGO EC20, Fluo-4 Ca2+ flux; active compounds read high; B-score at 10 µM; 310,000 tested, 0.42% active;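 active = B-score of calcium response area above 5 SD of library B-scores, with initial fluorescence ratio within 5 SD of library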;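 note: B-score of integrated fluorescence ratio over time as area under calcium response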
TRPC6 activator: activators of mouse TRPC6 channel; 310,000 tested, 0.13% active; HEK293-TRPC6 membrane potential dye fluorescence; active compounds read high; B-score at 10 µM; AID 2550;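 active = B-score of the integrated fluorescence ratio above library mean plus 3 SD, and starting fluorescence ratio within library mean plus 5 SD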;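 note: higher score means more depolarization so channel activation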
TRPC4 sel inh 2: second selectivity test of TRPC6 inhibitors: effect on mouse TRPC4. shares compounds with TRPC6 inh. HEK293 TRPC4/MOR, membrane potential dye fluorescence; channel activated by saturating DAMGO dose. inhibition, % at 10 µM. 920 tested, 42% active;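 active = compounds whose fluorescence signal differed from control wells by over 3 SD, either direction, in both duplicate plates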
TRPC4 spec: mouse TRPC4 off-target activity of TRPC6 inhibitors. shares compounds with TRPC6 inh. AID 2777. HEK293 TRPC4/mu-opioid, membrane potential fluorescence. 920 tested, 61% active. activity change, negative = inhibition, % at 10 µM;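 active = rise or fall in signal beyond 3 SD of buffer-only wells in both replicate plates, either sign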;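 note: integrated kinetic ratio of fluorescence range over baseline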
HEK293 MPD ctr 2-1: second counter-screen for TRPC6 inhibitors: parental HEK293 cells; parental HEK293 membrane potential dye fluorescence; maximal acetylcholine challenge after compound addition; shares compounds with TRPC6 inh; 920 tested, 31% active; signal change vs control, % at 10 µM;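 active = membrane potential signal moving either way by over 3 SD of the maximum-effect control, in both duplicate plates, meaning non-specific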
HEK293 MPD ctr-1: parental HEK293 nonspecific activity of TRPC6 inhibitors; membrane potential signal change, % at 10 µM; 920 tested, 60% active; AID 2780; parental HEK293 membrane potential dye fluorescence; shares compounds with TRPC6 inh;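 active = membrane potential signal shifting up or down by more than 3 SD of buffer-only wells, on both duplicate plates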
HEK293 MPD ctr-2: parental HEK293 nonspecific activity of TRPC6 modulators. membrane potential dye fluorescence. shares compounds with TRPC6 inh. membrane potential signal change, % at 10 µM. 2,400 tested, 51% active;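 active = membrane potential signal moves up or down beyond 5 SD from buffer-only wells, on both duplicate plates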
HEK293 MPD ctr 2-2: second counter-screen for TRPC6 modulators: effect in parental HEK293 cells; 2,400 tested, 14% active; inhibition, % at 10 µM; shares compounds with TRPC6 inh; membrane potential dye fluorescence; after compound, maximal acetylcholine stimulation;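 active = membrane potential signal drops by more than 5 SD from the mean control signal, in both duplicate plates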;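 note: plate controls were acetylcholine ECmax control wells for no effect and buffer only wells for full effect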
TRPC4/MOR mod: tests whether TRPC6 modulators also affect mouse TRPC4. shares compounds with TRPC6 inh. HEK293 TRPC4/mu-opioid, membrane potential fluorescence. percent change from control (negative = decrease, positive = increase), % at 10 µM. 2,400 tested, 69% active. AID 488927;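 active = membrane potential signal moved up or down beyond 5 SD of buffer control wells, in both duplicate plates, actives on both sides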;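 note: plate controls were assay buffer wells for no effect and DAMGO maximal-effect wells for full effect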
TRPC4 ctr inh 2: mouse TRPC4 off-target activity of TRPC6 modulators, second screen; shares compounds with TRPC6 inh; HEK293 TRPC4/mu-opioid, membrane potential dye fluorescence; stimulated with maximal-effect DAMGO; inhibition, % at 10 µM; 2,400 tested, 55% active; AID 488928;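 active = drop in membrane potential signal beyond 5 SD of the control wells in both duplicate plates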;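 note: TRPC4 counter screen for TRPC6 hits run under conditions tuned for TRPC6 not TRPC4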
TRPC6 inh conf: confirmation of mouse TRPC6 inhibitors. HEK293-TRPC6, membrane potential dye, ACh-evoked depolarization. AID 488960. shares compounds with TRPC6 inh. inhibition, % at 10 µM. 3,300 tested, 43% active;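 active = fluorescence ratio falls more than 5 SD below the full-stimulation control mean, in both duplicate runs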;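 note: integrated fluorescence ratio of peak minus minimum over baseline after agonist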
TRPC6 act conf: confirmation of mouse TRPC6 activators. shares compounds with TRPC6 inh. HEK293-TRPC6 membrane potential dye fluorescence, FDSS. activation, % at 10 µM. 2,800 tested, 11% active. AID 488961;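 active = ratio signal rise beyond 5 SD above unstimulated control wells' mean, seen in both duplicate runs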;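 note: plate controls were buffer EC0 wells for no effect and acetylcholine ECmax response for full effect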
Numbers without * were called inactive.

O=C(c1ccc(Oc2cc(Cl)cc(Cl)c2)o1)N1CCCCC1 was read as TRPC4 inh inactive, TRPC4 act inactive, TRPC6 inh -5.6*, TRPC4 potent inactive, TRPC6 activator inactive, HEK293 MPD ctr-2 inactive, HEK293 MPD ctr 2-2 inactive, TRPC4/MOR mod inactive, TRPC4 ctr inh 2 inactive, TRPC6 inh conf inactive and TRPC6 act conf inactive.
`O=C(NCCCN1CCOCC1)c1cc2c([nH]c3ccccc32)c(-c2cccc(Br)c2)n1` gave TRPC4 inh inactive, TRPC4 act inactive, TRPC6 inh -8.8*, TRPC4 potent inactive, TRPC6 activator inactive, TRPC4 sel inh 2 inactive, TRPC4 spec inactive, HEK293 MPD ctr 2-1 inactive, HEK293 MPD ctr-1 inactive, TRPC6 inh conf 54%* and TRPC6 act conf inactive.
Screening COc1cc(CN2CCN(S(=O)(=O)c3ccccc3)CC2)cc(OC)c1OC returned TRPC4 inh inactive, TRPC4 act inactive, TRPC6 inh inactive, TRPC4 potent inactive and TRPC6 activator inactive.
For COc1ccc(OC)c2c(C)cc(N3CCCCCC3)nc12 the results were TRPC4 inh -5*, TRPC4 act inactive, TRPC6 inh -6.6*, TRPC4 potent inactive, TRPC6 activator inactive, TRPC4 sel inh 2 74%*, TRPC4 spec -22%*, HEK293 MPD ctr 2-1 inactive, HEK293 MPD ctr-1 -419%*, TRPC6 inh conf inactive and TRPC6 act conf inactive.
For N#CCSc1nnc2sc3ccccc3n12 the results were TRPC4 inh inactive, TRPC4 act inactive, TRPC6 inh inactive, TRPC4 potent inactive and TRPC6 activator inactive.
`CCN(CC)CCC(=O)Nc1cccc2c1C(=O)c1ccccc1C2=O` gave TRPC4 inh inactive, TRPC4 act inactive, TRPC6 inh -6.4*, TRPC4 potent inactive, TRPC6 activator inactive, HEK293 MPD ctr-2 inactive, HEK293 MPD ctr 2-2 inactive, TRPC4/MOR mod -30%*, TRPC4 ctr inh 2 46%*, TRPC6 inh conf 52%* and TRPC6 act conf inactive.
O=C(Nc1ccccc1)/C(=C/c1ccc2c(c1)OCO2)NC(=O)c1ccco1 was read as TRPC4 inh inactive, TRPC4 act inactive, TRPC6 inh inactive, TRPC4 potent inactive and TRPC6 activator inactive.
For Cc1cccc(NC(=S)NC2CC3CCCC(C2)N3Cc2cccs2)c1 (centres undefined) the results were TRPC4 inh inactive, TRPC4 act inactive, TRPC6 inh -7*, TRPC4 potent inactive, TRPC6 activator inactive, TRPC4 sel inh 2 inactive, TRPC4 spec inactive, HEK293 MPD ctr 2-1 inactive, HEK293 MPD ctr-1 -0.4%*, TRPC6 inh conf inactive and TRPC6 act conf inactive.
Screening CCC(C)N(CCNC(=O)CC1Oc2ccc(C)cc2NC1=O)C1CCCCC1 (centres undefined) returned TRPC4 inh inactive, TRPC4 act inactive, TRPC6 inh -8.4*, TRPC4 potent inactive, TRPC6 activator inactive, TRPC4 sel inh 2 inactive, TRPC4 spec 17%*, HEK293 MPD ctr 2-1 inactive, HEK293 MPD ctr-1 13%* and TRPC6 inh conf 53%*.
c1ccc(C(c2ccccc2)c2noc(CN3CCN(C4CCCC4)CC3)n2)cc1 was read as TRPC4 inh inactive, TRPC4 act inactive, TRPC6 inh -5.2*, TRPC4 potent inactive, TRPC6 activator inactive, HEK293 MPD ctr-2 124%*, HEK293 MPD ctr 2-2 inactive, TRPC4/MOR mod 15%*, TRPC4 ctr inh 2 inactive and TRPC6 inh conf inactive.
CC(=O)c1c(C)nc2cc(Cl)ccc2c1N was read as TRPC4 inh inactive, TRPC4 act inactive, TRPC6 inh -5.8*, TRPC4 potent inactive, TRPC6 activator inactive, HEK293 MPD ctr-2 -66%*, HEK293 MPD ctr 2-2 inactive, TRPC4/MOR mod -12%*, TRPC4 ctr inh 2 32%*, TRPC6 inh conf inactive and TRPC6 act conf inactive.
Screening COC(=O)Cn1c2ccc(Cl)cc2c2nc(C)sc21 returned TRPC4 inh inactive, TRPC4 act inactive, TRPC6 inh inactive, TRPC4 potent inactive and TRPC6 activator inactive.
Cc1ccc(-c2nc3ncccn3c2NC2CCCC2)o1 was read as TRPC4 inh inactive, TRPC4 act inactive, TRPC6 inh inactive, TRPC4 potent inactive and TRPC6 activator inactive.
Cn1nnnc1N=N/C(=N/Nc1ccccc1)c1ccccc1 was read as TRPC4 inh inactive, TRPC4 act inactive, TRPC6 inh inactive, TRPC4 potent inactive and TRPC6 activator inactive.
`O=C(COC(=O)CCOc1ccccc1)Nc1ncc(Cl)cc1Cl` gave TRPC4 inh inactive, TRPC4 act inactive, TRPC6 inh inactive, TRPC4 potent inactive and TRPC6 activator inactive.
`OCCC1CN(Cc2cccn2-c2cccnc2)CCN1Cc1ccccc1` (centres undefined) gave TRPC4 inh inactive, TRPC4 act inactive, TRPC6 inh inactive, TRPC4 potent inactive and TRPC6 activator inactive.
For CN(Cc1nc(-c2cnccn2)no1)Cc1cccc2ccccc12 the results were TRPC4 inh inactive, TRPC4 act inactive, TRPC6 inh inactive, TRPC4 potent inactive and TRPC6 activator inactive.
